Legend:
Homo sapiens = species on record: Homo sapiens; experiment: In vitro inhibition of U-46,619-induced aggregation of unwashed human platelets.; format: functional; conditions: Homo sapiens; read-out: pA2 (converted)
Outline: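 Citrated (3.2%) human venous blood spun at 200g for 10 min. Platelet-rich plasma aggregated with U46619 with or without several antagonist concentrations.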

Rattus norvegicus [1] = experiment: Ex vivo […] (TXA2 synthase) inhibitory activity after 3 hr of oral dosing (10 mg/kg) in the rat; format: functional
Outline: (§1)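 Rats (n = 6) gavaged, anesthetized, aortic blood taken at 1, 3 or 5 h after dosing. A blood aliquot was challenged with collagen and TXB2 measured by radioimmunoassay; expressed as % inhibition of TXA2 synthase (±SEM).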

Rattus norvegicus [2] = experiment: Ex vivo […] (TXA2 synthase) inhibitory activity after 5 hr of oral dosing (10 mg/kg) in the rat; format: functional; outline: as §1
Rattus norvegicus [3] = experiment: Ex vivo […] (TXA2 synthase) inhibitory activity after 1 hr of oral dosing (10 mg/kg) in the rat; format: functional; outline: as §1
Rattus norvegicus [4] = experiment: Ex vivo TXA2 ([…]) antagonist activity was determined for U-46,619 induced aggregation (dose ratio) after 1 hr of oral dosing (10 mg/kg) in the rat; format: functional
Outline: (§2)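 Conscious rats (n = 6) dosed by oral gavage, then anesthetized and bled from the abdominal aorta at 1, 3 or 5 h. Platelet-rich plasma aggregated with U46619 before and after dosing to give a U46619 dose ratio. ">" values mark the maximum dose ratio achievable at the top U46619 concentration (1 × 10^-4 M).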

Rattus norvegicus [5] = experiment: Ex vivo TXA2 ([…]) antagonist activity was determined for U-46,619 induced aggregation (dose ratio) after 3 hr of oral dosing (10 mg/kg) in the rat; format: functional; outline: as §2
Rattus norvegicus [6] = experiment: Ex vivo TXA2 ([…]) antagonist activity was determined for U-46,619 induced aggregation (dose ratio) after 5 hr of oral dosing (10 mg/kg) in the rat; format: functional; outline: as §2
Thromboxane-A synthase = molecular target: T1, Thromboxane-A synthase (Homo sapiens, UniProt P24557); experiment: In vitro Inhibition of thromboxane synthase from human blood platelet microsomes
T1 sequence (P24557 whole entry): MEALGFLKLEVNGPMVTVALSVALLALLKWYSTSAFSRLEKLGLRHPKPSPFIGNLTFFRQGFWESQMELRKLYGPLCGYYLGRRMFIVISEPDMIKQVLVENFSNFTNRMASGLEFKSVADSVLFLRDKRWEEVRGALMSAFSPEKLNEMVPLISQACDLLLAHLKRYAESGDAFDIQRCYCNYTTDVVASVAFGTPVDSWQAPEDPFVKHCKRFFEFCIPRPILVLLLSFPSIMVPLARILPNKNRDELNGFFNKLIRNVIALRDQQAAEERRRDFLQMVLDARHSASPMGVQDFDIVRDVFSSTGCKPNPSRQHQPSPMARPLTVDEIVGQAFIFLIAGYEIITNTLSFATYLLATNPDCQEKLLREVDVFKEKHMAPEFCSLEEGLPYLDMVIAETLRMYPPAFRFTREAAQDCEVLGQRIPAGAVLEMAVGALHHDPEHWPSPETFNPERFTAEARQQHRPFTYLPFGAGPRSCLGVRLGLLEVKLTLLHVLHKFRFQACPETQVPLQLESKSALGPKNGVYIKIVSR
Outline: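 Human blood platelet microsomes incubated with [1-14C]arachidonic acid with or without inhibitor. Conversion to labeled thromboxane B2 quantified radiochromatographically. n = 2.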

Prostacyclin synthase = molecular target: T2, Prostacyclin synthase (Homo sapiens, UniProt Q16647); experiment: In vitro inhibition of Prostaglandin I2 synthase in cultured human endothelial cells
T2 sequence (Q16647 whole entry): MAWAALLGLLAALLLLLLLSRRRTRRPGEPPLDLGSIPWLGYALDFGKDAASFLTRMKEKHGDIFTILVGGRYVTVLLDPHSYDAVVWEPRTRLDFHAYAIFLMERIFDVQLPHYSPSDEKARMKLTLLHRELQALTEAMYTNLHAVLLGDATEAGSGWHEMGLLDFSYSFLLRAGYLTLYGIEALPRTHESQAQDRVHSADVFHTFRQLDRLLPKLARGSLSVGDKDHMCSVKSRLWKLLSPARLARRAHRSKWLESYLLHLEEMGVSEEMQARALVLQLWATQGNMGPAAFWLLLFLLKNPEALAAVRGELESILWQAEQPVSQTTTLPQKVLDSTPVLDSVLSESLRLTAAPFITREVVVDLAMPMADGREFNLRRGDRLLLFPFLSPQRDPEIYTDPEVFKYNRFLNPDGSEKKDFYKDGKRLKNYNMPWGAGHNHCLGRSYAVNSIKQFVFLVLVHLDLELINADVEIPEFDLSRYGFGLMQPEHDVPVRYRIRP

[7] = test system: Thromboxane-A synthase (Canis familiaris); experiment: Ex vivo […] (TXA2 synthase) inhibitory activity after 5 hr of oral dosing (1 mg/kg) in the dog; conditions: Canis lupus familiaris
[8] = test system: Thromboxane-A synthase (Canis familiaris); experiment: Ex vivo […] (TXA2 synthase) inhibitory activity after 8 hr of oral dosing (1 mg/kg) in the dog; conditions: Canis lupus familiaris
[9] = test system: Thromboxane-A synthase (Canis familiaris); experiment: Ex vivo […] (TXA2 synthase) inhibitory activity after 24 hr of oral dosing (1 mg/kg) in the dog; conditions: Canis lupus familiaris

Row | IC50 (Thromboxane-A synthase) [nM] | IC50 (Prostacyclin synthase) [nM] | inhibition [7] [%] | inhibition [8] [%] | inhibition [9] [%] | SMILES | Kb (Homo sapiens) [nM] | Inhibition (Rattus norvegicus [1]) [%] | Inhibition (Rattus norvegicus [2]) [%] | Inhibition (Rattus norvegicus [3]) [%] | Antagonist activity (Rattus norvegicus [4]) | Antagonist activity (Rattus norvegicus [5]) | Antagonist activity (Rattus norvegicus [6])
1 | < 10 | < 1000 | – | – | – | CC(C)(Oc1ccccc1[N+](=O)[O-])C1OCC(C/C=C\CCC(=O)O)C(c2cccnc2)O1 (centres undefined) | 11.2 | 75.8 | 63.2 | 85.5 | >57 | 9 | 3
2 | 51 | 2000 | – | – | – | CC(C)(Oc1ccc(F)cc1)C1OCC(C/C=C\CCC(=O)O)C(c2cccnc2)O1 (centres undefined) | 120 | 80 | 83 | 93.2 | 6 | 4 | 4
3 | 54 | > 100000 | 91 | 84 | 82.6 | N#Cc1ccccc1C1OCC(C/C=C\CCC(=O)O)C(c2cccnc2)O1 (centres undefined) | 245 | – | – | – | – | – | –
